ChEMBL document CHEMBL3526146, “In vitro and in vivo metabolism and pharmacokinetics of BMS-562086, a potent and orally bioavailable corticotropin-releasing factor-1 receptor antagonist” (Drug Metab Dispos, 2012)

What was measured:
[1] = Drug metabolism in bile duct-cannulated Sprague-Dawley rat urine assessed as DPH-124921metabolite level at 30 mg/kg, po after 12 hrs by LC-MS/MS analysis; format: ADME, organism-based; design: dose 30 mg/kg, route oral; conditions: in vivo
Summary of the method: (§1)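 Male bile-duct-cannulated Sprague-Dawley rats (n=3), fasted overnight, received 30 mg/kg by gavage in 0.5% methylcellulose. Urine and bile were collected 0-12 h and pooled by equal percentage weight across animals, then centrifuged. Supernatants were profiled by LC/MS/MS. Bile was also treated with β-glucuronidase in pH 4.8 acetate buffer, 37°C, 16 h.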

[2] = Drug metabolism in bile duct-cannulated Sprague-Dawley rat bile assessed as BMS-572273 metabolite level at 30 mg/kg, po after 12 hrs by LC-MS/MS analysis; format: ADME, organism-based; design: dose 30 mg/kg, route oral; conditions: in vivo; summary of the method: as §1
[3] = Oral bioavailability in beagle dog at 5 mg/kg; format: ADME, organism-based, Canis lupus familiaris; conditions: in vivo
Summary of the method: (§2)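 Male beagle dogs (n=3), one-way IV/PO crossover with a one-week washout, fasted about 15 h before and 4 h after dosing. IV dose of 1 mg/kg as a saphenous bolus in N,N-dimethylacetamide:propylene glycol:water (1:7:2); PO dose of 5 mg/kg by gavage in 0.5% methylcellulose. Plasma sampled 0–96 h and assayed by LC/MS/MS (LLOQ 1.00 ng/ml). Noncompartmental analysis; CL = dose/AUC(INF) after IV; F from dose-normalized AUC ratio.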

[4] = Terminal half life in beagle dog at 5 mg/kg, po; format: ADME, organism-based, Canis lupus familiaris; design: dose 5 mg/kg, route oral; conditions: in vivo, read-out: beta t1/2 (converted)
Summary of the method: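 Male beagles (n=3, 10.1-12.7 kg) in one-way crossover, one-week washout after IV leg; fasted ~15 h before and 4 h after dosing. Single gavage 5 mg/kg in 0.5% aqueous methylcellulose. Plasma sampled 0-96 h, parent measured by validated LC/MS/MS (1.00-1000 ng/ml). Noncompartmental analysis; Tmax taken from observed data.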

[5] = Drug metabolism in rat hepatocytes assessed as decrease of compound level at 25 uM after 3 hrs by HPLC analysis; format: ADME, cell-based, Hepatocyte; conditions: read-out: Drug metabolism
[6] = AUC (infinity) in beagle dog at 1 mg/kg, iv; format: ADME, organism-based, Canis lupus familiaris; design: time infinity, dose 1 mg/kg, route intravenous; conditions: plasma
Summary of the method: (§3)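 Male beagle dogs (n=3, 10.1-12.7 kg) in a one-way IV/PO crossover with one-week washout, fasted ~15 h pre-dose and 4 h post-dose. Dosing was 1 mg/kg IV bolus into the saphenous vein in DMA:propylene glycol:water (1:7:2), or 5 mg/kg gavage in 0.5% methylcellulose. Blood was sampled 0-96 h. Plasma was assayed by LC/MS/MS (LLOQ 1.00 ng/ml) with noncompartmental analysis; Cmax was observed directly.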

Serum [7] = assay: Metabolic stability in dog serum after 3 hrs by equilibrium dialysis; format: ADME, cell-free, Canis lupus familiaris
Summary of the method: (§4)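 Stability assessed in the serum samples from the equilibrium-dialysis setup: compound at final 12.8, 25.6 and 38.5 µM, dialysed against 134 mM phosphate buffer, pH 7.4, at 37°C with rotation at 20 rpm. Samples monitored for degradants over the 3-h incubation.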

[8] = Drug metabolism in human cryopreserved hepatocytes assessed as […] at 25 uM after 3 hrs by HPLC analysis; format: ADME, cell-based, Hepatocyte
Serum [9] = assay: Metabolic stability in human serum after 3 hrs by equilibrium dialysis; format: ADME, cell-free; summary of the method: as §4
[10] = AUC (infinity) in beagle dog at 5 mg/kg, po; format: ADME, organism-based, Canis lupus familiaris; design: time infinity, dose 5 mg/kg, route oral; conditions: plasma; summary of the method: as §3
[11] = Drug metabolism in human cryopreserved hepatocytes assessed as 7-hydroxycoumarin formation at 25 uM after 3 hrs by HPLC analysis; format: ADME, cell-based, Hepatocyte
[12] = AUC (infinity) in Sprague-Dawley rat at 5 mg/kg, po; format: ADME, organism-based; design: time infinity, dose 5 mg/kg, route oral; conditions: plasma
Summary of the method: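 Male Sprague-Dawley rats (n=3 per route, 0.34-0.35 kg, cannulated), fasted ~18 h pre-dose and 4 h post-dose. Dosing was 1 mg/kg IV bolus in 20% ethanol/saline via the jugular cannula, or 5 mg/kg oral gavage in 0.5% aqueous methylcellulose. Jugular blood was sampled 0-96 h. Plasma was assayed by validated LC/MS/MS (LLOQ 1.00 ng/ml), and AUC(INF) was derived by noncompartmental mixed log-linear trapezoidal analysis.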

[13] = Drug metabolism in cynomolgus monkey cryopreserved hepatocytes assessed as decrease of compound level at 25 uM after 3 hrs by HPLC analysis; format: ADME, cell-based, Macaca fascicularis, Hepatocyte; conditions: read-out: Drug metabolism
Summary of the method: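 Mouse, rat, dog, monkey and human hepatocytes (trypan blue viability checked) at 1.0×10^6 cells/ml in Krebs-Henseleit buffer were incubated with 25 µM compound, in duplicate. Conditions were 37°C, 95/5 O2/CO2, orbital shaking, 3 h. 7-Ethoxycoumarin and 7-hydroxycoumarin (100 µM) served as positive controls, with a cell-free negative control. Reactions were quenched with ice-cold acetonitrile, then sonicated and centrifuged; supernatants were analysed by LC/MS/MS.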

[14] = Oral bioavailability in chimpanzee at 1 mg/kg; conditions: Pan troglodytes, in vivo
[15] = Terminal half life in beagle dog at 1 mg/kg, iv; format: ADME, organism-based, Canis lupus familiaris; design: dose 1 mg/kg, route intravenous; conditions: in vivo, read-out: beta t1/2 (converted); summary of the method: as §2

With `COc1ccc(-c2c(C)nn3c(N)nc(C)nc23)c(C)n1` the Drug metabolism [1] was “metabolite_detected”.
For `COc1ccc(-c2c(C)nn3c(O)nc(C)nc23)c(C)n1`, the Drug metabolism [2] was “metabolite_detected”.
A bioavailability [3] of 58.8%, a half-life [4] of 46.7 h and a metabolised at 3 h, 25 µM [5] of 68% were found for `CC[C@@H](C)Nc1nc(C)nc2c(-c3ccc(OC)nc3C)c(C)nn12` [PEXACERFONT] in this work. For the same compound, the AUC(0-inf) [6] was 4.3 µM·h, the Stability (Serum [7]) was “Stable” and the Drug metabolism [8] was “metabolite_detected”. For the same compound, the Stability (Serum [9]) was “Stable”, the AUC(0-inf) [10] was 13 µM·h and the Drug metabolism [11] was “metabolite_detected”. The AUC(0-inf) [12] was 5.82 µM·h, the metabolised at 3 h, 25 µM [13] was 83% and the bioavailability [14] was 58.5%. It also gave a half-life [15] of 43.9 h.
